Compound activity deposited in PubChem by several laboratories.
NadD inh: NadD (S. aureus) enzyme inhibition; inhibition, % at 20 µM; hit rate 0.78% among 360,000; purified NadD enzyme, colorimetric absorbance read-out; in the data active = inhibition above about 26%
Pemphigus Ab inh: inhibitors of pemphigus antibody binding to human desmoglein-3. P32926. DSG3-coupled beads, scFv-anti-DSG3-GFP binding, flow cytometry; stronger effect = lower value. AID 588358. hit rate 0.48% among 310,000. binding (percent of control), % at 10 µM;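 active = binding more than 3 SD below its plate's average and above zero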
Target sequence (P32926 whole entry, looked up): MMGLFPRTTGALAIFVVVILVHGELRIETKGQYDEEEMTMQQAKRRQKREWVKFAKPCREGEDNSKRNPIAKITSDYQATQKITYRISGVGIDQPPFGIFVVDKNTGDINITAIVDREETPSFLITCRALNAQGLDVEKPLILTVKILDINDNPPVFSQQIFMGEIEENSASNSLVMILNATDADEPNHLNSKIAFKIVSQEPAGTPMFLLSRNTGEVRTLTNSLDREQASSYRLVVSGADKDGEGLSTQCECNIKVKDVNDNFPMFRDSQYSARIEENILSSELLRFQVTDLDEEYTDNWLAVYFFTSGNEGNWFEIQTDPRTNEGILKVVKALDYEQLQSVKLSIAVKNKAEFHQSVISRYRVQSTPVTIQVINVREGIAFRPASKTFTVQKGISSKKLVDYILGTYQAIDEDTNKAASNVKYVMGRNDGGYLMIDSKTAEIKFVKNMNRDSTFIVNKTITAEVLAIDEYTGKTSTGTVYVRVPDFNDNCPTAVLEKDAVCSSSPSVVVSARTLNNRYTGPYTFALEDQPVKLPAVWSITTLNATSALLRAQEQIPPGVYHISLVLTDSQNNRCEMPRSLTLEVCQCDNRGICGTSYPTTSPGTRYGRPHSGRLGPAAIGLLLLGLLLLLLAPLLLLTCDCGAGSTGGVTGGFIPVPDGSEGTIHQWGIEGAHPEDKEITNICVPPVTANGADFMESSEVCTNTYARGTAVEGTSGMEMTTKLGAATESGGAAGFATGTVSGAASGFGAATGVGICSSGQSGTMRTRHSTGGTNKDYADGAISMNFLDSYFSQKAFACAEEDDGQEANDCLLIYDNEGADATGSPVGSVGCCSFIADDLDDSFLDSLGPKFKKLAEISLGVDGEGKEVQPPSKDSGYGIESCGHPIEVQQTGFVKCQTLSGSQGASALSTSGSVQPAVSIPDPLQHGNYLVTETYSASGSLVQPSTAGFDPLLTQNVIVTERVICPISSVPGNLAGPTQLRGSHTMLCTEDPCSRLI
core dimer inh: blocks dimerization of HCV core protein | hit rate 0.33% among 300,000 | AID 1899 | inhibition, % at 5 µM | TR-FRET GST/Flag-core106 dimerization, 1536-well;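 active = inhibition above the mean of all tested compounds plus 3 SD, set per screening campaign, cut at about 45% in these data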
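Material: Tagged HCV core106 pair (GST and Flag) | Amount: GST-core106 13.5 nM, Flag-core106 17 nM | Medium: KF-containing HEPES buffer, pH 7.45, DTT, CHAPS, BSA | Reagent: Eu donor and XL665 acceptor anti-tag antibodies | Schedule: 4 h at 22.5 °C | Technique: Time-resolved FRET, ex 340 nm, em 617 and 671 nm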
Tb MetRS inh: Trypanosoma brucei MetRS inhibition | purified T. brucei MetRS, ATP depletion, Kinase-Glo luminescence | inhibition, % at 11.9 µM | hit rate 0.4% among 360,000;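 active = inhibition above a per-plate cutoff of the control wells' mean inhibition plus 3 SD, cut at about 5.5% in these data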;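 note: 0% = DMSO wells median and 100% = median of wells with control inhibitor compound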
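System: purified T. brucei MetRS enzyme / Detection: Kinase-Glo luciferase luminescence reporting remaining unconsumed ATP / Medium: HEPES buffer with MgCl2, KCl, DTT, spermine, BSA, pyrophosphatase / Replication: singlicate, one well per compound / Evaluation: percent inhibition relative to median high and low control wells / Schedule: 2 h aminoacylation at 25 °C after 15 min preincubation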
Rce1 inhib: yeast Ras-converting enzyme inhibition; yeast membranes, quenched prenylated peptide cleavage fluorescence; calls only; hit rate 0.27% among 290,000; Q03530;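 active = fall in fluorescence gain of 50% or more versus controls, with final raw signal at or below 3038400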;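 note: plate controls were neutral control wells for no effect and wells lacking membranes for full effect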
NadD inh conf: confirmation of Staphylococcus aureus NadD inhibitors | hit rate 13% among 2,000 | inhibition, % at 20 µM | shares compounds with NadD inh | AID 624309 | purified S. aureus NadD, colorimetric enzyme assay; in the data active = inhibition mostly above about 42%, no sharp cut-off; inactive = mostly below about 42%
TbMetRS confirm: Trypanosoma brucei MetRS inhibition confirmed; shares compounds with Tb MetRS inh; T. brucei MetRS enzyme, luminescence (ATP depletion); inhibition, % at 11.9 µM; hit rate 93% among 1,400; AID 624412; in the data active = inhibition above about 7%
Jurkat cytotox: kills Jurkat cells in T. brucei MetRS counterscreen; shares compounds with Tb MetRS inh; Jurkat cells viability, ATP luminescence; inhibition, % at 8.3 µM; hit rate 12% among 1,400; AID 624413; in the data active = inhibition above about 15%;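 note: 0% = vehicle and 100% = reference inhibitor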
TbMetRS FP orth: inhibits T. brucei methionyl tRNA synthetase in orthogonal FP test | AID 651607 | inhibition, % at 11.9 µM | hit rate 44% among 1,400 | purified T. brucei MetRS, fluorescence polarization | shares compounds with Tb MetRS inh; in the data active = inhibition above about 17%;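 note: 0% = vehicle wells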
* = called active by the depositor; i = inactive; x = not tested or not shown. Compounds with a hit are over-represented: about 1.9% of the library has one in this group of screens.

SMILES | NadD inh | Pemphigus Ab inh | core dimer inh | Tb MetRS inh | Rce1 inhib | NadD inh conf | TbMetRS confirm | Jurkat cytotox | TbMetRS FP orth
C=CCN(CC=C)S(=O)(=O)c1ccc(NC(=S)NC(=O)/C=C/c2ccc(C)cc2)cc1 | -4 | x | 17 | -1 | i | x | x | x | x
NS(=O)(=O)c1cccc(NC(=O)CN2CCc3ccccc32)c1 | 38* | x | 11 | 9.2* | i | -4 | 9.7* | 11 | 6
O=C1Nc2ccccc2C1=Nc1ccc(S(=O)(=O)Nc2nccs2)cc1 | 54* | 86 | 1 | -1 | i | 74* | x | x | x
CCOC(=O)C1=C(C)c2ccccc2N(C(=O)OC)C1(C)C(=O)OCC (configuration not stated) | 44* | 103 | x | -1 | x | 69* | x | x | x
C=C[C@@]1(C)CCC(/C(C)=C/C=C/C(C)(C)O)C[C@@H]1C(=C)C (some centres not stated) | 0 | 102 | x | 0 | x | x | x | x | x
Clc1ccc2nc(SCc3nnc(-c4ccccc4)o3)[nH]c2c1 | 10 | 98 | -1 | 7.5* | i | x | 17* | 6 | 7
CCOc1ccc(N=C2SC(C(=O)Nc3ccccc3C#N)C(N)=C2C(=O)Nc2ccc(Cl)cc2)cc1 (configuration not stated) | 31* | 102 | 55* | 1 | i | 6 | x | x | x
CCCCn1c(NS(=O)(=O)c2ccccc2)c(S(=O)(=O)c2ccc(C)cc2)c2nc3ccccc3nc21 | 15 | 90 | 36 | 16* | i | x | 12* | 1 | 9
Clc1ccc2nc(C3CCN(Cc4ccccc4)CC3)[nH]c2c1 | -2 | 99 | -5 | 11* | i | x | 9.8* | 4 | 4
Cc1ccc(N2C(=O)CC(N(CCc3ccccc3)C(=S)Nc3ccc(N(C)C)cc3)C2=O)cc1 (configuration not stated) | 37* | 102 | 9 | 74* | i | 35* | 46* | 10 | 29*
O=C1NC(=Nc2ccc(O)cc2)S/C1=C/c1ccco1 | -3 | 96 | -10 | 1 | i | x | x | x | x
Cc1ccc(OCC(=O)NNC(=O)c2ccc(-n3cncn3)c([N+](=O)[O-])c2)cc1 | 0 | 106 | 1 | 16* | x | x | 41* | -4 | 17*
O=C(N/N=C/c1cccn1-c1ccc([N+](=O)[O-])cc1)C(O)c1ccccc1 (configuration not stated) | -2 | 99 | 27 | 2 | i | x | x | x | x
Cc1ccccc1C(=O)Nc1cccc(-c2ccc(N3CCOCC3)nn2)c1 | 2 | 101 | -4 | 1 | i | x | x | x | x
C#Cc1ccc([C@H]2C=C(C(=O)NCc3nc4ccccc4[nH]3)O[C@@H](OCc3ccc(CO)cc3)C2)cc1 | 33* | 87 | 29 | 32* | i | 46* | 85* | 0 | 68*
CC(C)(C)NC(=O)C(c1ccc(F)cc1)N(Cc1ccco1)C(=O)CCC(=O)Nc1nccs1 (configuration not stated) | -11 | x | -11 | -1 | i | x | x | x | x
COc1cccc(-c2cc(C(F)(F)F)n3nc(C(=O)N4CCCCC4c4cccnc4)cc3n2)c1 (configuration not stated) | 2 | 106 | 2 | -1 | i | x | x | x | x
COCCCN1C(=O)C2C(C(=O)Nc3cc(C)cc(C)c3)C3C=CC2(O3)C1C(=O)NC1CCCCC1 (configuration not stated) | -3 | 98 | 8 | -1 | x | x | x | x | x
O=C(NCC1CCCO1)c1ccccc1-c1nc(-c2ccc(F)cc2)no1 (configuration not stated) | 3 | 106 | -3 | -1 | i | x | x | x | x
COc1ccc(-c2ccc3[nH]c4c(c3c2)CCN2C(=O)[C@@H]([C@H](C)O)[C@@H](N(C)C(=O)Nc3cc(Cl)cc(Cl)c3)C[C@@H]42)cc1 | 31* | 104 | x | 7.8* | x | 23 | 11* | 13 | 12
COc1cc(/C=C(\C#N)c2nc3ccccc3[nH]2)ccc1Oc1ccc([N+](=O)[O-])cn1 | 33* | 97 | 9 | 21* | i | 18 | 63* | 24* | 37*
Cc1ccc(S(=O)(=O)Nn2c(O)c(C=C3N=c4ccccc4=N3)sc2=S)cc1 | 7 | 83 | -10 | 78* | i | x | 93* | -7 | 57*
